This is a sample that favours compounds with a hit; in the whole collection about 2.6% have one here.
miR-122 sensor = miR-122 Renilla sensor signal increase in Huh7, primary screen, miR-122 inhibitor project, cell-based, single point, plate reader; Huh7 miR-122 Renilla luciferase sensor, 48 h; neutral wells = 0, positive control = 100; activation (reporter increase), % at 12.5 µM; hit rate 0.3% among 340,000;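 active = mean replicate activation score at least 90 and every replicate individually at or above 90; inconclusive = only one of the two criteria met; inactive = neither criterion met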;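 also: higher luciferase means less miR-122 activity so hits act as miR-122 inhibitors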
CFTR F508del cor = F508del CFTR correction, initial screen, CFBE line, single point | hit rate 0.36% among 350,000 | CFBE cells, YFP halide quenching; stimulated with forskolin plus potentiator P3; % fluorescence drop versus neutral controls | activity (quench increase), % at 7.58 µM;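 active = mean added fluorescence quench of at least 8% versus neutral control, with both replicates also reaching 8%; inconclusive = only one of the mean or replicate conditions met; inactive = mean below 8% and not both replicates reaching 8%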;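 also: cells transiently co-express mutant CFTR-F508del with the halide-sensitive YFP; corrector assay measuring rescue of mutant channel to the surface after 24 h compound exposure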
DENV2 CPE = inhibitors of DENV2 cytopathic effect, primary screen, cell-based, plate reader, single concentration; DENV2-infected cells, cytopathic effect rescue; CPE inhibition, % at 9.99 µM; hit rate 1.7% among 350,000; in the data active = CPE inhibition above about 20%, passing the limit was not always enough; inconclusive = no clear call, values can overlap the other calls; tested in BHK-21 cells;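 also: 0% = median of neutral control wells and 100% = median of positive control wells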
E-selectin induc = E-selectin induction in HUVECs, primary screen, imaging, HUVEC, immunofluorescence imaging, single point | P16581 | normalized: neutral wells 0, TNF-alpha wells 100 | activation, % at 7.58 µM | hit rate 0.37% among 260,000 | AID 686992, 2013;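 active = mean E-selectin-positive cell signal at least 10% of the positive control, reached in at least 60% of replicates, without over 20% cell loss; inconclusive = no rule given, readout overlaps actives, possibly toxicity-flagged; inactive = the rest, including those meeting only one limit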
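Test system: HUVEC; input: 3,000 HUVEC/well; measured by: immunofluorescence imaging; read-out: % PE-positive cells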
ERAP1 HTS inh = human ERAP1 aminopeptidase inhibitors, primary screen, biochemical, single point, plate reader. inhibition, % at 10.7 µM. recombinant ERAP1, Leu-AMC fluorescence, 60 min. Endoplasmic reticulum aminopeptidase 1 (Homo sapiens), Q9NZ08. hit rate 0.15% among 340,000. AID 652197, 2013;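 active = mean replicate inhibition of at least 30%, or all replicates individually reaching that 30% level; inactive = mean below 30% and not every replicate reaching it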;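 also: 0% = neutral control wells and 100% = L-leucinethiol positive control wells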
Target sequence (Q9NZ08 whole entry, looked up): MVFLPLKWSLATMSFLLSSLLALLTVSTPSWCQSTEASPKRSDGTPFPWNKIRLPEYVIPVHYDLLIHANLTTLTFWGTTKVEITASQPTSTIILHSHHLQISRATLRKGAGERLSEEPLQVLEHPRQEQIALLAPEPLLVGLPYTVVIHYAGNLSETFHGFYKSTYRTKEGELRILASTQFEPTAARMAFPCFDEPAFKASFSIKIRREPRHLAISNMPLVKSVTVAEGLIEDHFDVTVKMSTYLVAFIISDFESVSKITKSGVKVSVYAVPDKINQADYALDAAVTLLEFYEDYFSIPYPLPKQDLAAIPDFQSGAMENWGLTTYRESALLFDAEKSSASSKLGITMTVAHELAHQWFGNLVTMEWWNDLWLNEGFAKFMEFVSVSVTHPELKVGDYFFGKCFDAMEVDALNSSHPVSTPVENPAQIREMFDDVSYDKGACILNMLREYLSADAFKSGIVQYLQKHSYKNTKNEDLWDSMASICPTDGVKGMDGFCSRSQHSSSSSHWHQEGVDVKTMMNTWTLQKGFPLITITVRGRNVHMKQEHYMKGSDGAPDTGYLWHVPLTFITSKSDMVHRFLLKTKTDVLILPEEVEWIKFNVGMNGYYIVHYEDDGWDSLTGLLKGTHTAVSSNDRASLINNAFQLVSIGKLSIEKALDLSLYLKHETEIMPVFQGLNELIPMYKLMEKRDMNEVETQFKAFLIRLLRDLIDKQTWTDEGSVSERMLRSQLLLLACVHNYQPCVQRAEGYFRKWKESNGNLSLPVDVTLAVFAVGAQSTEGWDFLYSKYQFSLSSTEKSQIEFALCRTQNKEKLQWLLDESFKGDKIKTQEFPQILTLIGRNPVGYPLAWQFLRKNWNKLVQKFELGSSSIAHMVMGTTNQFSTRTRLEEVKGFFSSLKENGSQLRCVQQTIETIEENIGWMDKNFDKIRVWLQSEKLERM
INS-1E GSIS act = GLuc luminescence reporter in INS-1E cells, primary screen for activators of glucose-dependent secretion of insulin; INS-1E GLuc reporter insulin secretion, 2-3 h; activation, % at 16.6 µM; hit rate 0.61% among 370,000;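 active = lowest replicate activation of at least 40%, so every replicate reaches that level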;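 also: 0% = median of neutral control wells and 100% = median of IBMX positive control wells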
The depositor's hits bear a star; ? = inconclusive; . = not tested or not shown; ! = a repeat was not active; [ ] = dose if it differs, or a comment.

SMILES | miR-122 sensor | CFTR F508del cor | DENV2 CPE | E-selectin induc | ERAP1 HTS inh | INS-1E GSIS act
O=C([C@@H]1[C@@H](CO)[C@@H]2Cn3c(cccc3=O)[C@H]1N2C(=O)c1ccccc1)N1CCCCC1 | -1.9[16.7 µM] | 0.2 | 4.3 | -0.1 | -1.1 | 25.4
O=C(C[C@@H]1C[C@@H]2c3cc(NC(=O)C4CCC4)ccc3O[C@@H]2[C@@H](CO)O1)NCc1ccccn1 | 2.7[16.7 µM] | -0.8 | -3.1 | -0.2 | -1.0 | 8.1
CCCn1c2ccccc2c2nnc(SCCN3CCOCC3)nc21 | -8.5 | . | 4.0 | . | 2.7 | .
Fc1cccc(Cn2cc(C(=S)N3CCOCC3)c3ccccc32)c1 | 176.0* | -4.5 | 9.6 | . | 4.1 | 2.0
COc1ccc(NC(=O)N(C)C[C@@H]2Oc3c(NS(=O)(=O)c4ccccc4)cccc3C(=O)N([C@@H](C)CO)C[C@H]2C)cc1 | -0.2[16.7 µM] | 0.9 | . | 2.9 | . | 3.6
CC(C)c1ccc2oc(=O)cc(CN3CCCCC3)c2c1 | -2.2 | 1.6 | 7.1 | . | 2.0 | 44.0*
COc1ccc(NC(=O)Nc2cccc3c2O[C@@H](CN(C)C(=O)NC(C)C)[C@@H](C)CN([C@@H](C)CO)C3=O)cc1 | -3.9[16.7 µM] | -0.2 | 38.5* | 5.8 | 5.0 | 36.1
Cc1cc(-c2ccc(Cl)cc2)n2nc(C)cc2n1 | 1.9 | 0.2 | ? | 7.5 | 0.6 | 80.1*
CCC(=O)N1C[C@H](O)COC[C@@H]2O[C@H](CC(=O)N3CCCCC3)CC[C@H]21 | -0.2[16.7 µM] | -1.1 | -0.8 | 0.1 | 0.9 | 3.1
CCCC(=O)NC(c1ccc(Cl)cc1Cl)c1ccc2cccnc2c1O (stereo not drawn) | . | 1.6 | -16.0 | . | -0.4 | -10.3
C/C=C/c1ccc([C@H]2[C@H]3CN(S(=O)(=O)c4cccc(F)c4)CC(=O)N3[C@H]2CO)cc1 | . | -0.9 | 30.2* | 0.7 | -0.4 | -1.8
COc1ccc(C2=Nn3c(nnc3-c3ccccc3)SC2)cc1OC | -3.9 | . | . | . | 0.6 | 10.7
O=C(COc1ccc(-c2nnco2)cc1)NCc1ccccc1Cl | . | 1.0 | 42.9* | . | 2.4 | 6.1
COc1ccc(N(Cc2ccccc2)S(=O)(=O)c2cccc(C(=O)NC3=NCCS3)c2)cc1 | 118.8* | . | . | . | . | .
Cc1ccc(C(C)C)c(OCCCNCc2cccnc2)c1 | . | 2.9 | -0.8 | . | 4.6 | -2.8
CC(=O)N1[C@H](CO)[C@H](c2ccc(-c3cccnc3)cc2)[C@@H]1CNC(=O)C1CCC1 | . | -0.6 | 16.5 | 0.0 | 2.5 | -3.9
CCCCNC(=O)C1C(c2ccccc2)=Nc2ccccc2N1C(=O)c1ccc(C(F)(F)F)cc1 (stereo not drawn) | . | 1.1 | -14.0 | -0.1 | 7.5 | -6.0
CCOC(=O)c1[nH]c(C)c(C(=O)Nc2cc(Cl)ccc2C)c1C | 38.9 | 2.7 | . | . | -2.8 | -8.2
C[C@@H]1CN([C@@H](C)CO)C(=O)c2cccc(NS(=O)(=O)c3cn(C)cn3)c2O[C@H]1CN(C)C(=O)Nc1ccc2c(c1)OCO2 | -7.3[16.7 µM] | -1.2 | -4.0 | 283.4* | 3.2 | 8.6
O=C(NCC1(O)CCCCC1)C1CCC(=O)N(Cc2ccccc2F)C1 (stereo not drawn) | -0.8 | 4.5 | 4.9 | . | 1.8 | 53.8*
Cc1ccc(NC(=O)C2=C(c3ccccc3)S(=O)(=O)CCS2(=O)=O)cc1 | . | -2.3 | 6.2 | . | -6.5 | 155.2*
O=C(C[C@@H]1C=C[C@@H](NC(=O)C2CC2)[C@@H](CO)O1)NCCc1cscn1 | . | 1.8 | 19.6 | 0.6 | -1.4 | -2.9
CC(C)CC#Cc1ccc2c(c1)O[C@@H](CN(C)C(=O)c1cnccn1)[C@@H](C)CN([C@@H](C)CO)S2(=O)=O | 10.2[16.7 µM] | 0.3 | 36.4* | 0.6 | -2.0 | -12.6
N[C@@H](Cc1cc(I)c(Oc2ccc(O)c(I)c2)c(I)c1)C(=O)O | 93.2*! | 4.9 | -6.7 | 1.1 | -2.5 | .
NC(=O)C1(N2CCCCC2)CCN(S(=O)(=O)c2ccccc2)CC1 | 2.9 | 1.8 | -9.2 | -0.1 | 4.0 | 0.1
SMILES | miR-122 sensor | CFTR F508del cor | DENV2 CPE | E-selectin induc | ERAP1 HTS inh | INS-1E GSIS act
Cc1ccc(C(=O)NNC(=O)CSc2nnc(CNc3ccc(F)cc3)n2C)cc1 | . | -1.4 | 17.2 | 236.3* | 1.1 | -6.6
Cc1c(/C=N/NC(=O)CNc2ccccc2)c2ccccn2c1C(=O)c1ccncc1 | . | -2.6 | 34.7* | . | 3.6 | -0.1
O=C(NC1CCCCCC1)C1CCC(=O)N(Cc2ccccc2F)C1 (stereo not drawn) | 1.0 | -5.1 | -13.0 | 0.9 | 3.3 | 4.4
CO[C@H]1CN(C)C(=O)c2cc(NC(=O)C3CC3)ccc2OC[C@H](C)N(C(=O)c2ccncc2)C[C@@H]1C | 4.2[16.7 µM] | 2.0 | 7.2 | -0.3 | 3.2 | 13.9
Cc1ccc(S(=O)(=O)Nc2ccc3c(c2)C(=O)N([C@H](C)CO)C[C@H](C)[C@H](CN(C)S(C)(=O)=O)OCCCC[C@H](C)O3)cc1 | 3.8[16.7 µM] | -1.0 | 17.9 | -0.2 | 1.7 | -2.2
CN1\C(=C/C=C/C=C/C=[N+](C)C)C(C)(C)c2ccccc21 | . | 3.9 | 2.5 | 187.8* | 22.8 | .
Cc1noc(C)c1S(=O)(=O)Nc1cccc2c1O[C@H](CN(C)C(=O)NC(C)C)[C@H](C)CN([C@H](C)CO)C2=O | -3.7[16.7 µM] | -1.1 | 2.6 | 0.0 | 4.1 | 5.9
CCn1c(CNc2ccc(Cl)cc2)nnc1SCC#N | . | . | -1.1 | 56.5* | -1.6 | -1.2
N#Cc1ccc(-c2ccc([C@@H]3[C@H](CO)N4CCCCN(S(=O)(=O)c5ccccc5)C[C@@H]34)cc2)cc1 | 6.8[16.7 µM] | 4.8 | 23.4* | 0.1 | -1.9 | -20.5
CCNc1nc(NCC)nc(Nn2cnnc2)n1 | 1.0 | -1.6 | -1.9 | . | 1.7 | 56.3*
CCOC(=O)COc1ccc(Br)cc1/C=C1\SC(N)=NC1=O | 53.6 | 1.5 | 37.5* | -0.1 | 3.7 | -34.5
C[C@@H]1CN([C@@H](C)CO)C(=O)c2cccc(NC(=O)CCCCCC(=O)Nc3ccccc3N)c2O[C@@H]1CN(C)S(=O)(=O)c1ccccc1 | . | -2.9 | 9.6 | 0.1 | 2.8 | 1.1
COc1ccc(C)cc1S(=O)(=O)Nc1cc2c3c(c1)CCN3C(=O)CC2 | 87.2 | 2.4 | 5.9 | 0.1 | 0.9 | 25.0
COc1ccc(-c2ccccc2)cc1NC(=O)c1cccs1 | 9.0 | . | 49.4* | . | -0.8 | .

Source: PubChem (Broad Institute)
